C2C12 statin: protects C2C12 myotubes from simvastatin toxicity | ATP luminescence, 48 h; scaled: DMSO 0, geranylgeraniol control 100 | rescue of ATP level, % at 7.49 µM | actives 0.78% (n = 330,000) | AID 602340;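 active = mean ATP rescue above about 67%, or every replicate alone reaching that limit, limit read from the data, passing the limit was not always enough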;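 note: myotubes were challenged with 10 µM simvastatin during compound exposure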
PGC1a acetyl inh: PGC1a acetylation modulation, inhibitor mode | U2OS PGC1a acetylation, AlphaScreen anti-acetyl-lysine; with virally co-expressed GCN5 acetyltransferase | inhibition, % at 15.6 µM | actives 0.17% (n = 350,000);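 active = every replicate shows inhibition of at least 40%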
Rtt109 HAT inh: C. albicans Rtt109 histone acetyltransferase inhibition | actives 0.16% (n = 330,000) | inhibition, % at 34.9 µM | AID 540336 | purified Rtt109/Vps75, ThioGlo CoA-SH fluorescence, 4 h;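 active = inhibition of at least 50% in every replicate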
Target sequence (Q5AAJ8 whole entry, looked up): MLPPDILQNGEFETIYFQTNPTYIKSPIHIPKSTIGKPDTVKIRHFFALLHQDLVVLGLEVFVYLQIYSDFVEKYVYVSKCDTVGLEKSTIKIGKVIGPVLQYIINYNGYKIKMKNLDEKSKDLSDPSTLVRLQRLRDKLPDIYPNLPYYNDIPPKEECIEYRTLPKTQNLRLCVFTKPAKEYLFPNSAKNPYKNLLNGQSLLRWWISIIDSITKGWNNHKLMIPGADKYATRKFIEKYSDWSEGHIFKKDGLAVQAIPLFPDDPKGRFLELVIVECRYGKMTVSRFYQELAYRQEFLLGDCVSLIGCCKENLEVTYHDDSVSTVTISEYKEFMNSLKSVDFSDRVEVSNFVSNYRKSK
ERAP1 inh: ERAP1 (human) enzyme inhibition; recombinant ERAP1, Leu-AMC fluorescence, 60 min; actives 0.15% (n = 340,000); inhibition, % at 10.7 µM;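 active = mean replicate inhibition of at least 30%, or all replicates individually reaching that 30% level; inactive = mean below 30% and not every replicate reaching it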
S100A4 MyoIIA: blocks human S100A4 binding to myosin IIA peptide; actives 0.14% (n = 360,000); inhibition, % at 10.7 µM; P26447; S100A4/TAMRA-MyoIIA peptide fluorescence polarization; AID 652163;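 active = mean inhibition of at least 70% across replicates, with every replicate also reaching that level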
Target sequence (P26447 whole entry, looked up): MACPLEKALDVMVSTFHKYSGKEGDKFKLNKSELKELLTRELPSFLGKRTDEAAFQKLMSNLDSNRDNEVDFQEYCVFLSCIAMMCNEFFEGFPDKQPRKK
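Test system: S100A4 monomer protein; Medium: HEPES pH 7.2 with CaCl2, KCl, NaCl, DTT, Triton; Probe or stimulus: TAMRA-labelled myosin IIA heavy-chain peptide probe, 5 nM; Doses: one dose per compound; Times: polarization read 5 min after assay mix addition, stable 5–60 min; Benchmarks: neutral control DMSO, positive control TFP.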
Large screens that a line does not name were inactive. Only some compounds are listed: those with a hit (about 0.98% of all), similar ones and a draw of the others.

CC(=O)N(C)C[C@@H]1Oc2cc(-c3cccc(F)c3)ccc2S(=O)(=O)N([C@H](C)CO)C[C@@H]1C	none (no result: Rtt109 HAT inh)
CC(c1ccccc1)n1c(N2CCNCC2)nc2c1c(=O)[nH]c(=O)n2C (stereo not drawn)	Rtt109 HAT inh 65
O=C(Nc1ccc(Oc2cccnc2)cc1)C1CCN(Cc2ccc(F)cc2)CC1	none (no result: C2C12 statin, PGC1a acetyl inh)
O=C(CSc1nnc2c(n1)[nH]c1ccc(F)cc12)OCc1ccccc1	C2C12 statin 85 (no result: ERAP1 inh, S100A4 MyoIIA)
CCCn1cc(S(=O)(=O)CC(=O)NC2CCCCC2)c2ccccc21	Rtt109 HAT inh 51 (no result: C2C12 statin, ERAP1 inh, S100A4 MyoIIA)
COc1ccc(C(=O)Nc2ccccc2C(=O)N2CCCCCC2)cc1	none
CCC(Sc1nc2ccncc2[nH]1)C(=O)Nc1ccc(C)c(Cl)c1 (stereo not drawn)	S100A4 MyoIIA 79
COC(=O)NC(=C(Cl)Cl)S(=O)(=O)c1ccccc1	C2C12 statin 147 (no result: ERAP1 inh, S100A4 MyoIIA)
Cc1ccccc1NC(=O)c1onc2c1CCCC2	C2C12 statin 140 (no result: ERAP1 inh, S100A4 MyoIIA)
Cc1ccc(S(=O)(=O)Nc2ccc3c(c2)C(=O)N([C@@H](C)CO)C[C@@H](C)[C@H](CN(C)C(=O)NC(C)C)OCCCC[C@@H](C)O3)cc1	none (no result: C2C12 statin, Rtt109 HAT inh)
COc1ccc(-c2nc3ccccc3s2)cc1	none (no result: C2C12 statin, PGC1a acetyl inh)
Cc1cccc(NC(=O)c2onc3c2CCCC3)n1	none (no result: C2C12 statin)
CCC(OC(=O)c1cccs1)C(=O)NCc1ccco1 (stereo not drawn)	C2C12 statin 102.1 (no result: ERAP1 inh, S100A4 MyoIIA)
CCNC(=O)Cn1cc(C#N)c2ccccc21	C2C12 statin 92.6 (no result: ERAP1 inh, S100A4 MyoIIA)
O=C1C(Cl)=C(Nc2ccccc2O)C(=O)N1c1ccccc1	none (no result: ERAP1 inh, S100A4 MyoIIA)
Cc1ccc(OCCNC(=O)C2CCCCC2)cc1	S100A4 MyoIIA inconclusive (no result: C2C12 statin, PGC1a acetyl inh)
CO[C@H]1CN(C)C(=O)c2ccc(NC(=O)Cc3ccccc3)cc2OC[C@H](C)N(C)C[C@@H]1C	none (no result: C2C12 statin, PGC1a acetyl inh, Rtt109 HAT inh)
C[C@H](CO)N1C[C@H](C)[C@H](CN(C)Cc2ccc(C(F)(F)F)cc2)OCCCC[C@H](C)Oc2ccc(NS(=O)(=O)c3cn(C)cn3)cc2C1=O	none (no result: C2C12 statin, Rtt109 HAT inh)
CCNC(=O)C[C@@H]1CC[C@@H]2[C@H](COC[C@@H](O)CN2C(=O)c2cc(Cl)cc(Cl)c2)O1	none (no result: Rtt109 HAT inh, ERAP1 inh, S100A4 MyoIIA)
CCCC(=O)Nc1ccc2c(c1)OC[C@H](C)NC[C@H](C)[C@H](OC)CN(C)C2=O	S100A4 MyoIIA 101 (no result: Rtt109 HAT inh, ERAP1 inh)
C[C@H](CO)N1C[C@H](C)[C@H](CN(C)C(=O)Nc2ccccc2)Oc2ncc(C#CC3CC3)cc2C1=O	none (no result: Rtt109 HAT inh)
O=C1N(c2ccccc2)CCN1c1ccccc1	none
CCCN1C(=S)SC(C)(C)C1/[N+]([O-])=C/c1cccnc1 (stereo not drawn)	none (no result: ERAP1 inh, S100A4 MyoIIA)
CC1OC(CC(=O)O)CC2=C1C(=O)c1c(O)cccc1C2=O (stereo not drawn)	PGC1a acetyl inh 75 (no result: C2C12 statin)
C[C@@H]1CN([C@@H](C)CO)C(=O)c2cccc(NC(=O)Nc3ccc(F)cc3)c2O[C@H]1CN(C)CC1CC1	none (no result: PGC1a acetyl inh, Rtt109 HAT inh)
CCOC(=O)c1ccc(-c2c(C(=O)OCC)oc3cc(O)c(CC)cc3c2=O)o1	C2C12 statin 100 (no result: ERAP1 inh, S100A4 MyoIIA)
CC1CCCN(c2ccc([N+](=O)[O-])s2)C1 (stereo not drawn)	none (no result: C2C12 statin, PGC1a acetyl inh)
CC(C)CC(OC(=O)c1cccs1)C(=O)NCc1ccco1 (stereo not drawn)	none (no result: ERAP1 inh, S100A4 MyoIIA)
O=C(Nc1ccc(Cl)cc1)Nc1ccccc1CC[N+](=O)[O-]	C2C12 statin 104
COc1ccc(OC)c(C2CC(=O)N3CN(c4ccc(C)c(Cl)c4)CSC3=C2C#N)c1 (stereo not drawn)	Rtt109 HAT inh 91
CCNC(=O)Nc1ccc2c(c1)C(=O)N(C)[C@H]1CC[C@@H](CC(=O)Nc3ccccc3)O[C@H]1CO2	none (no result: Rtt109 HAT inh)
N#C[C@@H]1[C@@H](c2ccccc2-c2cccc(F)c2)[C@H](CO)N1C(=O)C1CCCCC1	none (no result: C2C12 statin, Rtt109 HAT inh)
COC(=O)c1cc2c(ccn2-c2ccc(F)cc2)n1CC(=O)C(C)(C)C	Rtt109 HAT inh 54 (no result: C2C12 statin, PGC1a acetyl inh)
C#Cc1ccc(CN2CCCC(C(=O)Nc3ccccc3Oc3cccnc3)C2)cc1 (stereo not drawn)	C2C12 statin 91.4
COc1ccc(CNC(=O)C2CCCN(S(=O)(=O)c3ccc4c(c3)CCCN4C(C)=O)C2)cc1 (stereo not drawn)	C2C12 statin 120
C[C@@H]1CN([C@@H](C)CO)C(=O)Cc2cc(NS(C)(=O)=O)ccc2O[C@@H]1CN(C)C(=O)Nc1cccc2ccccc12	none (no result: Rtt109 HAT inh)
